{"source": "ChEMBL document CHEMBL1153988", "about": "(J Med Chem, 2009)", "key": {"Mus musculus [1]": {"system": "Mus musculus", "assay": "Teratogenic effect in VPA-induced SWV mouse assessed as number of fetuses with neural tube deffects at 336 mg/kg, ip administered on morning of day 8 of gestation", "format": "toxicity, organism-based", "set-up": "dose 336 mg/kg, route intraperitoneal", "conditions": "in vivo", "outline": "(§1)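 Inbred SWV mouse strain highly susceptible to VPA-induced neural tube defects. Each dam received a single ip injection on gestation day 8.5, dosed within 1.8-4.2 mmol/kg, against a control of 25% aqueous Cremophor EL. Groups were compared with the control, and with the matched VPA sodium-salt dose, by Fisher's exact test (p < 0.05).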"}, "Mus musculus [2]": {"system": "Mus musculus", "assay": "Anticonvulsant activity in CF1 albino mouse assessed as protection against maximal electroshock-induced seizures at 100 mg/kg, ip after 4 hrs", "format": "functional, organism-based", "set-up": "dose 100 mg/kg", "outline": "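Adult male CF no. 1 albino mice (18-25 g). Test compound suspended in 0.5% methylcellulose and given intraperitoneally at 0.01 mL/g body weight. Maximal electroshock challenge at the stated time. Read-out is the number of animals protected over the number tested; neurotoxicity is scored in parallel.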"}, "Mus musculus [3]": {"system": "Mus musculus", "assay": "Anticonvulsant activity in CF1 albino mouse assessed as protection against scMet-induced seizures at 100 mg/kg, ip after 0.5 hrs", "format": "functional, organism-based", "set-up": "dose 100 mg/kg", "outline": "(§2)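 Adult male CF no. 1 albino mice (18-25 g) dosed intraperitoneally with compound suspended in 0.5% methylcellulose (0.01 mL/g). Convulsant challenge given subcutaneously as a 0.85% pentylenetetrazol solution in 0.9% saline. Read-out is animals protected over animals tested, with neurotoxicity scored in parallel.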"}, "Mus musculus [4]": {"system": "Mus musculus", "assay": "Anticonvulsant activity in CF1 albino mouse assessed as protection against scMet-induced seizures at 300 mg/kg, ip after 0.5 hrs", "format": "functional, organism-based", "set-up": "dose 300 mg/kg", "outline": "as §2"}, "Mus musculus [5]": {"system": "Mus musculus", "assay": "Neurotoxicity in CF1 albino mouse at 300 mg/kg, ip after 4 hrs", "format": "toxicity, organism-based", "set-up": "dose 300 mg/kg, route intraperitoneal", "conditions": "in vivo", "outline": "(§3)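 Male CF no. 1 albino mice (18-25 g) received a single ip dose as a suspension in 0.5% methylcellulose. The read-out was the number of animals showing neurotoxicity (minimal motor impairment) over the number tested.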"}, "Rattus norvegicus [6]": {"system": "Rattus norvegicus", "assay": "Anticonvulsant activity in albino Sprague-Dawley rat assessed as protection against maximal electroshock-induced seizures at 50 mg/kg, po after 30 mins", "format": "functional", "outline": "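Adult male Sprague-Dawley albino rats (100-150 g) dosed orally with compound suspended in 0.5% methylcellulose (0.04 mL per 10 g). Maximal electroshock challenge at the stated time. Protection is scored in 25% steps as the fraction of animals protected, with neurotoxicity recorded in parallel.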"}, "Rattus norvegicus [7]": {"system": "Rattus norvegicus", "assay": "Anticonvulsant activity in albino Sprague-Dawley rat assessed as protection against scMet-induced seizures at 50 mg/kg, po after 30 mins", "format": "functional", "outline": "(§4)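 Male Sprague-Dawley albino rats (100-150 g) were given the compound orally as a suspension in 0.5% methylcellulose. Seizures were induced by subcutaneous pentylenetetrazol, dissolved in 0.9% saline as a 2.82% solution. The read-out was animals protected over animals tested.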"}, "Rattus norvegicus [8]": {"system": "Rattus norvegicus", "assay": "Anticonvulsant activity in albino Sprague-Dawley rat assessed as protection against scMet-induced seizures at 50 mg/kg, po after 4 hrs", "format": "functional", "outline": "as §4"}, "Mus musculus [9]": {"system": "Mus musculus", "assay": "Anticonvulsant activity in ip dosed CF1 albino mouse assessed as protection against maximal electroshock-induced seizures", "format": "functional", "outline": "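Male CF no. 1 albino mice (18-25 g) were dosed ip in 0.5% methylcellulose and tested by maximal electroshock. Doses were varied to give 3-4 points between 0% and 100% protection. ED50 with 95% confidence interval came from probit analysis.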"}, "Mus musculus [10]": {"system": "Mus musculus", "assay": "Anticonvulsant activity in ip dosed CF1 albino mouse assessed as protection against scMet-induced seizures", "format": "functional", "outline": "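Adult male CF no. 1 albino mice (18-25 g) dosed ip with compound suspended in 0.5% methylcellulose (0.01 mL/g body weight). Seizures were induced by subcutaneous pentylenetetrazol, given as a 0.85% solution in 0.9% saline. ED50 was found by varying the dose to give 3-4 points between 0% and 100% protection, then probit analysis with 95% confidence intervals.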"}, "Mus musculus [11]": {"species": "Mus musculus", "assay": "Protective index, ratio of TD50 for CF1 albino mouse to ED50 for scMet-induced CF1 albino seizure mouse model", "format": "functional", "outline": "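Ratio of TD50 to ED50 (MES or scMet) in male CF no. 1 mice (18-25 g) given ip doses in 0.5% methylcellulose. TD50 comes from minimal motor impairment: the dose was varied until four points lay between no impairment and all animals impaired. Both TD50 and ED50 were derived by probit analysis with 95% confidence intervals.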"}, "[12]": {"assay": "Neurotoxicity in ip dosed CF1 albino mouse assessed as minimal motor impairment", "format": "toxicity, organism-based", "conditions": "CF1, mouse, in vivo", "outline": "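Mice: male CF no. 1 albino (18-25 g), ip dosing in 0.5% methylcellulose. Minimal motor impairment was scored, with doses varied to give four points between no impairment and all animals impaired.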"}, "Mus musculus [13]": {"system": "Mus musculus", "assay": "Neurotoxicity in CF1 albino mouse assessed as minimal motor impairment at 150 mg/kg, ip", "format": "toxicity, organism-based", "set-up": "dose 150 mg/kg, route intraperitoneal", "conditions": "in vivo", "outline": "as §3"}, "Rattus norvegicus [14]": {"system": "Rattus norvegicus", "assay": "Anticonvulsant activity in po dosed albino Sprague-Dawley rat assessed as protection against maximal electroshock-induced seizures", "format": "functional"}, "Rattus norvegicus [15]": {"system": "Rattus norvegicus", "assay": "Anticonvulsant activity in po dosed albino Sprague-Dawley rat assessed as protection against scMet-induced seizures", "format": "functional", "outline": "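Male Sprague-Dawley albino rats (100-150 g) were dosed orally in 0.5% methylcellulose and tested by MES or by sc pentylenetetrazol (2.82% in 0.9% saline). Doses were varied to give 3-4 points between 0% and 100% protection. ED50 and 95% confidence intervals came from probit analysis.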"}, "Rattus norvegicus [16]": {"system": "Rattus norvegicus", "assay": "Anticonvulsant activity in albino Sprague-Dawley rat assessed as protection against scMet-induced seizures at 25 mg/kg, po", "format": "functional, organism-based", "set-up": "dose 25 mg/kg", "outline": "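Oral dosing of male Sprague-Dawley rats (100-150 g) with compound in 0.5% methylcellulose. Convulsant challenge given subcutaneously as a 2.82% pentylenetetrazol solution in 0.9% saline. Groups of about 8 rats per dose. For quantitation, doses spanning 0% to 100% protection were fitted by probit analysis to give ED50 with 95% confidence interval.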"}, "Rattus norvegicus [17]": {"species": "Rattus norvegicus", "assay": "Anticonvulsant activity in hippocampal kindled Sprague-Dawley rat model", "format": "functional", "conditions": "albino Sprague-Dawley, Hippocampus"}, "Rattus norvegicus [18]": {"system": "Rattus norvegicus", "assay": "Anticonvulsant activity in ip dosed albino Sprague-Dawley rat assessed as protection against pilocarpine-induced status epilepticus", "format": "functional", "outline": "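Rat pilocarpine-induced status model: drug was given either at the first stage III seizure (time 0) or 30 min after status induction, […]. Seizure severity was scored on the Racine scale as protection or no protection. Time 0 used 12, 25, 50 and 100 mg/kg with 8 rats per dose. The 30 min arm used 50, 75 and 100 mg/kg with 7, 6 and 7 rats. ED50 was calculated.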"}, "Mus musculus [19]": {"system": "Mus musculus", "assay": "Teratogenic effect in SWV mouse assessed as number of implants at 671 mg/kg, ip administered on morning of day 8 of gestation", "format": "toxicity, organism-based", "set-up": "dose 671 mg/kg, route intraperitoneal", "conditions": "in vivo", "outline": "as §1"}, "Mus musculus [20]": {"system": "Mus musculus", "assay": "Teratogenic effect in SWV mouse assessed as resorptions at 502 mg/kg, ip administered on morning of day 8 of gestation", "format": "toxicity, organism-based", "set-up": "dose 502 mg/kg, route intraperitoneal", "conditions": "in vivo", "outline": "as §1"}, "Mus musculus [21]": {"system": "Mus musculus", "assay": "Teratogenic effect in VPA-induced SWV mouse assessed as number of fetuses with neural tube deffects at 671 mg/kg, ip administered on morning of day 8 of gestation", "format": "toxicity, organism-based", "set-up": "dose 671 mg/kg, route intraperitoneal", "conditions": "in vivo", "outline": "as §1"}, "Mus musculus [22]": {"system": "Mus musculus", "assay": "Teratogenic effect in VPA-induced SWV mouse assessed as number of fetuses with neural tube deffects at 502 mg/kg, ip administered on morning of day 8 of gestation", "format": "toxicity, organism-based", "set-up": "dose 502 mg/kg, route intraperitoneal", "conditions": "in vivo", "outline": "as §1"}}, "note": "Calls of active or inactive are those of the source. The calls are words filed in the database; no cut-off is given here.", "data": [{"smiles": "CC1(C)C(C)(C)C1(F)C(N)=O", "values": [{"measurement": "Activity", "setting": "Mus musculus [1]", "value": 0}, {"measurement": "Activity", "setting": "Mus musculus [2]", "value": "Non-toxic"}, {"measurement": "Activity", "setting": "Mus musculus [3]", "value": "Toxic"}, {"measurement": "Activity", "setting": "Mus musculus [4]", "value": "Toxic"}, {"measurement": "Activity", "setting": "Mus musculus [5]", "value": "Non-toxic"}, {"measurement": "Activity", "setting": "Rattus norvegicus [6]", "value": "inactive"}, {"measurement": "Activity", "setting": "Rattus norvegicus [7]", "value": 75, "unit": "%"}, {"measurement": "Activity", "setting": "Rattus norvegicus [8]", "value": 50, "unit": "%"}, {"measurement": "ED50", "setting": "Mus musculus [9]", "value": "> 200", "unit": "mg/kg"}, {"measurement": "ED50", "setting": "Mus musculus [10]", "value": 38, "unit": "mg/kg"}, {"measurement": "PI", "setting": "Mus musculus [11]", "value": 3.2}, {"measurement": "TD50", "setting": "[12]", "value": 120, "unit": "mg/kg"}, {"measurement": "Activity", "setting": "Mus musculus [13]", "value": "Toxic"}, {"measurement": "ED50", "setting": "Rattus norvegicus [14]", "value": "> 100", "unit": "mg/kg"}, {"measurement": "ED50", "setting": "Rattus norvegicus [15]", "value": 6.4, "unit": "mg/kg"}, {"measurement": "Activity", "setting": "Rattus norvegicus [16]", "value": "Active"}, {"measurement": "ED50", "setting": "Rattus norvegicus [17]", "value": 30, "unit": "mg/kg"}, {"measurement": "ED50", "setting": "Rattus norvegicus [18]", "value": 23, "unit": "mg/kg"}, {"measurement": "Activity", "setting": "Mus musculus [19]", "value": 55}, {"measurement": "Activity", "setting": "Mus musculus [20]", "value": 26.8, "unit": "%"}, {"measurement": "Activity", "setting": "Mus musculus [21]", "value": 0}, {"measurement": "Activity", "setting": "Mus musculus [22]", "value": 0}]}]}
